Exocytosis inh = blocks lytic granule exocytosis. TALL-104 LAMP-1 surface exposure, flow cytometry; cells stimulated with thapsigargin and PMA. inhibition, % at 10 µM. 360,000 tested, 0.66% active. AID 651702;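 active = inhibition above about 55%, limit read from the data; inconclusive = no clear call, values can overlap the other calls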
ABCB6 inh MLPCN = blocks the human ABCB6 transporter; 360,000 tested, 0.19% active; K562-ABCB6 porphyrin accumulation, flow cytometry, 1 h; hits give low values; fluorescence ratio to DMSO, % at 10 µM;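 active = fluorescence ratio to DMSO below 75%, the collection mean minus 3 SD; inconclusive = too few cells collected in the well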;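 note: signal is porphyrin accumulated inside mitochondria; lower ratio means ABCB6 inhibition with less porphyrin fluorescence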
CendR NRP1 mod = modulators of CendR peptide binding to human neuropilin-1. inhibition, % at 25 µM. FAM-RPARPAR peptide binding to NRP-1, fluorescence polarization. O14786. 360,000 tested, 0.85% active;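 active = inhibition or corrected inhibition above about 18%, plus a signal ratio from 0.5 to 1.5, limit read from the data, passing the limit was not always enough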
ATG4B inh = blocks human ATG4B protease cleavage of LC3 substrate | ATG4B cleavage of LC3-PLA2, NBD-HPC fluorescence, 1 h | inhibition, % at 8.33 µM | 340,000 tested, 0.51% active | AID 504462; in the data active = inhibition above about 40%
Target sequence (Q9Y4P1 whole entry, looked up): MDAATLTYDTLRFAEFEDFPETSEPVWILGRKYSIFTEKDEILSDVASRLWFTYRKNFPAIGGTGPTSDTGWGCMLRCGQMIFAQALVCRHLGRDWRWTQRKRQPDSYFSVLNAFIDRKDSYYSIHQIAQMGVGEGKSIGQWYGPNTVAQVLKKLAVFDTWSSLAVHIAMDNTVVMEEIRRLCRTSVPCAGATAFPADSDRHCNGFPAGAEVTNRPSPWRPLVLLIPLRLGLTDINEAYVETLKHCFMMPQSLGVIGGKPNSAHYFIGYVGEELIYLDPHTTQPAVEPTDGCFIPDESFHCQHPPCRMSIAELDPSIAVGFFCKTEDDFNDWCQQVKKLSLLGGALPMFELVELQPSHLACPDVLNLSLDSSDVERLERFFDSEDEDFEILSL
Arr AP2 block = blocks beta-arrestin peptide binding to AP2 adaptin. inhibition, % at 10 µM. 340,000 tested, 0.31% active. FITC-arrestin peptide / GST-AP2 beads, flow cytometry; AP2 beta2 appendage carries R879A mutation. AID 504490;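 active = inhibition above a set limit, near 3 SD of compounds lacking own fluorescence, cut at about 54% in these data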
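System: GST-AP2 R879A bound to glutathione beads, E. coli-expressed. Also added: 50 nM FITC-arrestin peptide. Schedule: compound with beads 12 min RT, then probe 1 h RT. Signal: bead flow cytometry, FITC channel. Read-out basis: percent response.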
Myeloid diff 2 = promotes myeloid progenitor differentiation; ER-HoxA9 myeloid progenitors, lysozyme-GFP differentiation, flow cytometry; calls only at 10 µM; 360,000 tested, 1% active;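 active = normalized GFP-positive differentiation at or above the plate's own cutoff, the solvent-only control mean plus 3 SD; inconclusive = no clear call, values can overlap the other calls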;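 note: cells exposed to compound for four days before flow analysis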
PLA2 ctr = counter-screen for ATG4B inhibitors: human phospholipase A2; shares compounds with ATG4B inh; purified PLA2, NBD-C6-HPC fluorescence, 45 min; AID 588402; 1,600 tested, 66% active; inhibition, % at 8.33 µM; in the data active = inhibition above about 50%
Target sequence (P04054 whole entry, looked up): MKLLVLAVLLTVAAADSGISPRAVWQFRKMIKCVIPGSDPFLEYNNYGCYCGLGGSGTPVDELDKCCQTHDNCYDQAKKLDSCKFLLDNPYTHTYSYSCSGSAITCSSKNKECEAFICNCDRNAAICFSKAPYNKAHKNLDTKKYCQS
Arr AP2 CP1 = blocks beta-arrestin peptide binding to human AP2; 1,300 tested, 2% active; inhibition, % at 10 µM; shares compounds with Arr AP2 block; AID 504908; GST-AP2 beads, FITC arrestin peptide binding, flow cytometry; GST-fused beta2-adaptin appendage, R879A mutant;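 active = inhibition above a set limit, roughly 3 SD of non-fluorescent compound noise, cut at about 38% in these data; inactive = inhibition at or below that limit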;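 note: loss of bead fluorescence from 50 nM FITC arrestin peptide bound to appendage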
GST GSH counter = counter-screen for beta-arrestin AP2 inhibitors: GST-GSH bead binding. shares compounds with Arr AP2 block. GST-fluorescein binding to GSH beads, fluorescence. inhibition, % at 10 µM. 1,300 tested, 2% active. AID 588338;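 active = inhibition above 50%, about 3 SD of the inhibition seen with non-fluorescent compounds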;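 note: fluorescein maleimide labelled GST captured on 4 micron glutathione beads; higher means more loss of bead fluorescence from quenching or blocked binding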
Myeloid diff CP1 = promotes myeloid progenitor differentiation | shares compounds with Myeloid diff 2 | ER-HoxA9 myeloid progenitors, GFP/Mac1 double-positive flow | calls only | 2,300 tested, 2% active | AID 651706;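 active = share of green or green-and-red cells above 9 and 9% in run 1 or 4 and 3% in run 2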
GFP autofluor = counter-screen for myeloid differentiation promoters: compound fluorescence | shares compounds with Myeloid diff 2 | 2,300 tested, 7.4% active | fluorescence response, % (test concentration not listed) | ER-HoxA9 myeloid progenitors, no estrogen, GFP autofluorescence flow cytometry; vehicle wells 0%, positive control 100% | AID 651707;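 active = over 5% cells positive for green fluorescent reporter, or over 2% positive for both it and APC stain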
Granule exo CP1 = lytic granule exocytosis inhibition | inhibition, % at 10 µM | shares compounds with Exocytosis inh | AID 651954 | 1,500 tested, 11% active | TALL-104 cells, LAMP-1 externalization, flow cytometry; stimulated with PMA plus thapsigargin; in the data active = inhibition above about 60%
Each line names hits and unclear results; the compound was inactive in the other large screens (follow-up assays come after a bar, where shown). Only some compounds are listed: those with a hit (about 3.3% of all), similar ones and a draw of the others.

COc1ccc(OCC(=O)Nc2c(C(=O)N(CCN(C)C)Cc3ccco3)oc3ccccc23)cc1	none
c1ccc(-n2cc(CN3CCCC3)c(-c3ccc4c(c3)OCO4)n2)cc1	none
CCn1c(=O)n(CC)c2cc(N3CCCC3)c(NC(=O)c3cccc(Cl)c3)cc21	none | Arr AP2 CP1 inactive | GST GSH counter inactive
COc1ccc(C2Nc3ccccc3C(=O)N2NS(C)(=O)=O)cc1OC (centres undefined)	Arr AP2 block 71.2 | Arr AP2 CP1 inactive | GST GSH counter inactive
CCCCCCNC(=O)CC(c1ccccc1)c1cc(Br)ccc1O (centres undefined)	Exocytosis inh 66, ATG4B inh 41 | PLA2 ctr 56 | Granule exo CP1 inactive
COc1ccc2nc(C)cc(N3CCN(S(=O)(=O)c4ccccc4F)CC3)c2c1	Arr AP2 block 62 | Arr AP2 CP1 inactive | GST GSH counter inactive
O=C(CCC(=O)c1ccc(Oc2ccccc2)cc1)Nc1ccc(C(=O)O)cc1	none
O=C1/C(=C\c2cc([N+](=O)[O-])ccc2O)SC(=S)N1Cc1ccc(Cl)cc1	ATG4B inh 52 | PLA2 ctr 51 | Myeloid diff CP1 inactive | GFP autofluor 74
Cc1ccc(CNC(=O)c2ccc(CS(=O)(=O)c3ccccc3)o2)cc1	Myeloid diff 2 inconclusive
CCC(C(=O)NCc1ccco1)N(Cc1cccs1)C(=O)CNS(=O)(=O)c1ccccc1 (centres undefined)	Arr AP2 block 54.7 | Arr AP2 CP1 inactive | GST GSH counter inactive
Cc1ccc(C(=O)OCCc2c(C)[nH]n(-c3ccccc3)c2=O)cc1	none | Myeloid diff CP1 inactive | GFP autofluor inactive
Cc1ccc(S(=O)(=O)N2CCC(=O)CC2c2ccccc2)cc1 (centres undefined)	none | Myeloid diff CP1 inactive | GFP autofluor inactive
CCN(Cc1ccccc1)S(=O)(=O)c1ccc(C(=O)N(CCCN(C)C)c2nc3c(C)c(C)ccc3s2)cc1	Exocytosis inh 60, ATG4B inh 40 | PLA2 ctr 50 | Granule exo CP1 inactive
CCn1c(SCC(N)=O)nc2sc3c(c2c1=O)CCN(C)C3	none
CC1=Nc2cc(C(=O)NCC3CCCO3)ccc2Sc2ccc(Br)cc21 (centres undefined)	none | Myeloid diff CP1 inactive | GFP autofluor inactive
CCCCn1c(N)c(N(CCOC)C(=O)Cn2c(=O)oc3ccccc32)c(=O)[nH]c1=O	none
Cc1c(N(C(=O)c2cnccn2)C2(C(=O)NC3CCCC3)CCCCC2)c(=O)n(-c2ccccc2)n1C	Arr AP2 block 56 | Arr AP2 CP1 inactive | GST GSH counter inactive
Cn1c(=O)n(C)c2cc(N3CCOCC3)c(NC(=O)c3cccc(Cl)c3)cc21	none | Arr AP2 CP1 inactive | GST GSH counter inactive
CC(=O)/C(=N\Nc1cccc(Cl)c1)Sc1nnc(-c2ccccc2)n1-c1ccccc1	Arr AP2 block 105.1 | Arr AP2 CP1 inactive | GST GSH counter inactive
O=C(Nc1cccc(Cl)c1N1CCCC1)c1ccco1	Exocytosis inh 74, ATG4B inh 63 | PLA2 ctr 68 | Granule exo CP1 inactive
CCN(C(=O)Cn1cnc2c1c(=O)n(C)c(=O)n2C)C1CCS(=O)(=O)C1 (centres undefined)	none
Cc1cc(NC(=O)c2sccc2C)n(-c2nc3ccccc3[nH]2)n1	none | Arr AP2 CP1 inactive | GST GSH counter inactive
NC(=O)C1CCN(C(=O)c2ccc(NS(=O)(=O)/C=C/c3ccccc3)cc2)CC1	none (no result: ATG4B inh, Arr AP2 block)
CC(C)Cn1c(N)c(C(=O)COC(=O)c2ccc(Br)cc2)c(=O)n(C)c1=O	none | Arr AP2 CP1 inactive | GST GSH counter inactive
Cc1cccc2cc(CN(CC3CCCO3)C(=O)NC3CCCCC3)c(=O)[nH]c12 (centres undefined)	none | Arr AP2 CP1 inactive | GST GSH counter inactive
Cc1ccc(C(=O)Nc2cc3c(cc2N2CCCCC2)n(C)c(=O)n3C)cc1	none | Arr AP2 CP1 inactive | GST GSH counter inactive
CCOc1cc(C(=O)Nc2cc3c(cc2N2CCCC2)n(C)c(=O)n3C)cc(OCC)c1OCC	none | Arr AP2 CP1 inactive | GST GSH counter inactive
NC(=O)c1ccc(N2CCN(c3ccccc3F)CC2)c([N+](=O)[O-])c1	ATG4B inh 45 | PLA2 ctr 50 | Myeloid diff CP1 inactive | GFP autofluor inactive
Cc1csc(SCc2nnc(-c3ccccc3Br)o2)n1	none | Myeloid diff CP1 inactive | GFP autofluor inactive
O=C(CN(c1cccc(C(F)(F)F)c1)S(=O)(=O)c1ccc(Cl)c([N+](=O)[O-])c1)NCc1ccc(F)cc1	Myeloid diff 2 inconclusive
O=C(COC(=O)c1cccs1)Nc1ccc(S(=O)(=O)N2CCOCC2)cc1	none
C=CCCN(C(C(=O)OC)C(C)C)S(=O)(=O)c1ccccc1Br (centres undefined)	none
CC(C)(C)NC(=O)C(c1ccc(-c2ccccc2)cc1)N(C[C@H]1CC[C@@H]([C@@H]2CC[C@H](CO)O2)O1)C(=O)c1ccc(C(C)(C)C)cc1 (some centres undefined)	none | Myeloid diff CP1 inactive | GFP autofluor inactive
C=CCSc1nnc(NC(=O)C2CC(=O)N(Cc3ccc(C)cc3)C2)s1 (centres undefined)	Arr AP2 block 55.8 | Arr AP2 CP1 inactive | GST GSH counter inactive
Cc1cc2cc(NC(=O)c3ccco3)ccc2[nH]1	Arr AP2 block 99.6 | Arr AP2 CP1 inactive | GST GSH counter inactive
O=C(CNc1cc(S(=O)(=O)N2CCOCC2)ccc1N1CCCC1)Nc1ccc(Cl)cc1	none
Cc1ccc2c(c1)/C(=N/OC(=O)c1ccc(F)cc1)CCS2	none
OCCC1CN(Cc2cnc(-c3cccc4ccccc34)nc2)CCN1C1CCCCC1 (centres undefined)	none
O=C(COc1ccccc1Br)NC1CC1	none
CCN(CC)c1ccc(/C=C2\C(=O)c3ccc(C(=O)O)cc3C2=O)cc1	none
CCC(C)n1nnc2c(=O)oc3ccccc3c21 (centres undefined)	none
N#Cc1ccccc1OCC(=O)OCC(=O)NCc1ccc2c(c1)OCO2	Arr AP2 block 55 | Arr AP2 CP1 inactive | GST GSH counter inactive

High-throughput results from PubChem BioAssay.
